Experimental data taken from ChEMBL document CHEMBL1142735, “Discovery of a new series of centrally active tricyclic isoxazoles combining serotonin (5-HT) reuptake inhibition with alpha2-adrenoceptor blocking activity” (J Med Chem, 2005).

Legend:
[1] = molecular target: T1, Sodium-dependent serotonin transporter (Homo sapiens, UniProt P31645); test: Inhibition of [3H]- paroxetine binding to 5-HTT receptor, serotonin transporter
Summary of the method: (§1)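 Human platelet membranes (50 µg protein) in 50 mM Tris-HCl pH 7.4 with 120 mM NaCl and 5 mM KCl. Competition against [3H]paroxetine (0.5 nM), 60 min at 25 °C. Nonspecific binding defined with imipramine (1 µM). Filtration over 0.1% PEI-presoaked GF/B, washed with incubation buffer. Sigmoidal fit of specific binding; Ki via Cheng-Prusoff.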

[2] = molecular target: T2, Adrenergic receptor alpha-1 (Homo sapiens, UniProt P35348+P25100+P35368); test: Inhibition of [3H]- prazosin binding to alpha-1 adrenergic receptor; assay type: protein assay
T2 sequence (P35348 whole entry): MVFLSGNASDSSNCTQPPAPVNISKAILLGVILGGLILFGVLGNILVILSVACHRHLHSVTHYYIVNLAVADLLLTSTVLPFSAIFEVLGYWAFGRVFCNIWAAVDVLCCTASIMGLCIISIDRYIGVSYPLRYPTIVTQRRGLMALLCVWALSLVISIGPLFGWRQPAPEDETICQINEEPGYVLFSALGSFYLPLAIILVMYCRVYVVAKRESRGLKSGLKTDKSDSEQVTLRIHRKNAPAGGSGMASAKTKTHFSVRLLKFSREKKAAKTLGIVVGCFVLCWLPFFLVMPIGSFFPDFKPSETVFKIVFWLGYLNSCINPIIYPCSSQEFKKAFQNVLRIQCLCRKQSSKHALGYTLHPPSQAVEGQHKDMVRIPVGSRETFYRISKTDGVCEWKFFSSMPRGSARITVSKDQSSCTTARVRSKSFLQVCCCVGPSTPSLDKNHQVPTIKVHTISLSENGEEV
T2 sequence (P25100 whole entry): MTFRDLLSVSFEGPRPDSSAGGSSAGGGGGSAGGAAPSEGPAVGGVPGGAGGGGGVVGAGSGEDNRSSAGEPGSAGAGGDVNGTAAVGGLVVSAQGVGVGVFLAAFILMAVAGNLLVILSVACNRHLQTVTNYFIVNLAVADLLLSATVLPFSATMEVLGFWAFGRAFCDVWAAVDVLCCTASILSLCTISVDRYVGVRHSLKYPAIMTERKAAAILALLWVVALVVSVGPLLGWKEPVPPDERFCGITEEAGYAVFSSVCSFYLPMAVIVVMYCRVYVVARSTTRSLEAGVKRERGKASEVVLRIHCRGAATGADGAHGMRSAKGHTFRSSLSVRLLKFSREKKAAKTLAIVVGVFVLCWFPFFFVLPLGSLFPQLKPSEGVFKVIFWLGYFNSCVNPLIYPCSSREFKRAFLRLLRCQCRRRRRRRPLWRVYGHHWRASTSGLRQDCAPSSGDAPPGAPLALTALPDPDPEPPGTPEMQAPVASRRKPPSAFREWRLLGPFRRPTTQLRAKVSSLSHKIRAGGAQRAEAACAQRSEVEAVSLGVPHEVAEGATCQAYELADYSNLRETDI
T2 sequence (P35368 whole entry): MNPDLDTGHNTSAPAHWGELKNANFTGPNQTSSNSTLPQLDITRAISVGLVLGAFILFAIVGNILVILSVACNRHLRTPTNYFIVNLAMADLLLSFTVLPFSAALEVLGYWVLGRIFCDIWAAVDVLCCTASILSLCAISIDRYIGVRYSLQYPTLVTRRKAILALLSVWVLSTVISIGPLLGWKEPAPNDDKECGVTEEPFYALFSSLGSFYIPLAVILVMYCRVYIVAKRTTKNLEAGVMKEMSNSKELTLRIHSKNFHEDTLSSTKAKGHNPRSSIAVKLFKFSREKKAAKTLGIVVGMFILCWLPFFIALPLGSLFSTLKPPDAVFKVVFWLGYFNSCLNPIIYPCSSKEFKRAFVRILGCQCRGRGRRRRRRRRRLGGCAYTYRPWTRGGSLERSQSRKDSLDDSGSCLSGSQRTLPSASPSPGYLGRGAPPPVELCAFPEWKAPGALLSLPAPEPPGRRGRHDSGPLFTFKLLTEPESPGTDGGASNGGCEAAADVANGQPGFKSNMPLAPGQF
Summary of the method: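 Radioligand competition binding on membranes from cell lines carrying the human target, incubated with the labelled ligand under optimized conditions. Separation by filtration, except α1A and D3, which used scintillation proximity assay.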

Rattus norvegicus [3] = test: Effective dose for reversal of medetomidine-Induced loss of righting was determined by oral administration; assay type: functional
Summary of the method: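 Oral pretreatment of overnight-fasted male Wistar rats (200-250 g), then medetomidine 0.10 mg/kg iv (reversal means no loss of righting) or pCA 5 mg/kg sc (excitation scored 0-3 over 15 min from 45 min after pCA; inhibition means score <2). Doses taken from a geometric series.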

[4] = molecular target: Norepinephrine transporter (Rattus norvegicus, UniProt Q9WTR4); test: Inhibition of [3H]-nisoxetine binding to Norepinephrine transporter from rat cortex
Summary of the method: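 Radioligand competition on rat cortex membranes, incubated under optimized conditions. Stopped by rapid filtration. Ki by Cheng-Prusoff.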

[5] = molecular target: T3, Alpha-2C adrenergic receptor (Homo sapiens, UniProt P18825); test: Binding affinity for alpha-2C-adrenergic receptor
T3 sequence (P18825 whole entry): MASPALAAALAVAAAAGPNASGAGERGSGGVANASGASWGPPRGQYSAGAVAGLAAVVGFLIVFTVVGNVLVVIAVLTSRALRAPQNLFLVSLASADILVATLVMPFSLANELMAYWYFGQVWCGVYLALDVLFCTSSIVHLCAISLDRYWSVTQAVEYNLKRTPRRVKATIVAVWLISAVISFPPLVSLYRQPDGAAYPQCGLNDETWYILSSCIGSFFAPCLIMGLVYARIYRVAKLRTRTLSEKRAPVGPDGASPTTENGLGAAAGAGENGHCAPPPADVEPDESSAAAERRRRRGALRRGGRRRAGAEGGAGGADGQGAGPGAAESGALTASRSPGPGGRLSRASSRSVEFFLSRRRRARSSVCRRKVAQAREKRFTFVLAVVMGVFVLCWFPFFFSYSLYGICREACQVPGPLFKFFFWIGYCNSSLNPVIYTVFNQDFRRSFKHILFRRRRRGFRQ
Summary of the method: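 Human alpha2C receptor stably expressed in CHO cell membranes (5-10 µg protein) in 25 mM glycylglycine, pH 7.6. Competition against [3H]rauwolscine (1 nM), 30 min at 25 °C. Nonspecific binding defined with spiroxatrine (1 µM). Rapid filtration over GF/B, washed with ice-cold 50 mM Tris-HCl pH 8.0, scintillation counting. Sigmoidal curves fitted; Ki by Cheng-Prusoff.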

[6] = molecular target: T1, Sodium-dependent serotonin transporter; test: Binding affinity for serotonin transporter; assay type: functional, Rattus norvegicus; summary of the method: as §1
Rattus norvegicus [7] = test: Effective dose for antagonism ofpCA-Induced excitation was determined by subcutaneous administration; assay type: functional; conditions: sc
Summary of the method: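 Male Wistar rats (200-250 g), fasted overnight, given test compound or solvent sc before challenge. Loss of righting induced by medetomidine 0.10 mg/kg iv; reversal means no loss of righting. Excitation induced by pCA 5 mg/10 mL/kg sc and scored 0-3 over 15 min starting 45 min after pCA; inhibition means score <2.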

T1 sequence (P31645 whole entry): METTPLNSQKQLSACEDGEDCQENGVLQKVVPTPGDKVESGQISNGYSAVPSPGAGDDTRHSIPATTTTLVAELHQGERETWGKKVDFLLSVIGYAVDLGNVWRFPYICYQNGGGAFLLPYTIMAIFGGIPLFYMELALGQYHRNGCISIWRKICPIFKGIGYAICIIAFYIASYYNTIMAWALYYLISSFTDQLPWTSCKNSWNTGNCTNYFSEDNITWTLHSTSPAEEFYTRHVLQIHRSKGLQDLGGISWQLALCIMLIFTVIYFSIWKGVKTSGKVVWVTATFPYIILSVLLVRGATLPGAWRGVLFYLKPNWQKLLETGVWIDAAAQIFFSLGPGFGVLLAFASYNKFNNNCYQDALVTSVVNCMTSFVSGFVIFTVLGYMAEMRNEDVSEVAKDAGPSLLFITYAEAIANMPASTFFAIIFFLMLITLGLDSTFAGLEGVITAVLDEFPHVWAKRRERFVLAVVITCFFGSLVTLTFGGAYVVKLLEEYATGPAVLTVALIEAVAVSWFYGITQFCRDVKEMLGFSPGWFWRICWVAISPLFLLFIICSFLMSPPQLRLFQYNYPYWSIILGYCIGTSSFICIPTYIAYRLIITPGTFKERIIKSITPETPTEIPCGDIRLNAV
Sequence of Norepinephrine transporter (Q9WTR4 whole entry): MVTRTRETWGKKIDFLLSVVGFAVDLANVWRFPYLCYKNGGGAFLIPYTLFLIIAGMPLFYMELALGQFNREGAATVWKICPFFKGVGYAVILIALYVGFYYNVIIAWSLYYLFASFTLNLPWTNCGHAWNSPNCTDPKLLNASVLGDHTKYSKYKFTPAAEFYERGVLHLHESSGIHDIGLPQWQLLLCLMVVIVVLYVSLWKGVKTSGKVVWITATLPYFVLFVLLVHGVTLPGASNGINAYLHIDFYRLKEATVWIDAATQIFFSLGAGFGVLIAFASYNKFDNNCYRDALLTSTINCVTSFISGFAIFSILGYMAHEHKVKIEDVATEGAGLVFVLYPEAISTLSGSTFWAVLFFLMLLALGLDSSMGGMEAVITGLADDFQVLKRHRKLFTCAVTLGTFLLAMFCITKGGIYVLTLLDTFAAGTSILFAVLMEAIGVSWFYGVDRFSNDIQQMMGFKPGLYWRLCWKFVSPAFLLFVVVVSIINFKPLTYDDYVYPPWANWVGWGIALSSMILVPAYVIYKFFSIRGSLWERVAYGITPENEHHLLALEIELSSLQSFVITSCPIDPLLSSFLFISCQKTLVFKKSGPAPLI

For `COc1cc2c(cc1OC)C1=NO[C@@H](CN3CCN(C/C=C/c4ccccc4)CC3)[C@@H]1CO2`, which Ki [1] is on record?
Its Ki is 1.2 nM.

What about the Ki [2] of the same compound?
The Ki was > 1000 nM.

What about the ED50 (Rattus norvegicus [3]) of the same compound?
Its ED50 is 1.3 mg/kg.

And the Ki [4]?
The Ki was 132 nM.

With `COc1cc2c(cc1OC)C1=NO[C@@H](CN3CCN(C/C=C(\C)c4ccccc4)CC3)[C@@H]1CO2` as the compound, how does the Ki [5] read?
The Ki was 0.6 nM.

What about the Ki [2] of the same compound?
Its Ki is > 1000 nM.

And the Ki [6]?
Its Ki is 10 nM.

And the Ki [4]?
The Ki was 220 nM.

`COc1cc2c(cc1OC)C1=NO[C@@H](CN3CCN(C/C(C)=C/c4ccccc4)CC3)[C@@H]1CO2` was tested. Which Ki [2] did it give?
The Ki was 380 nM.

What about the ED50 (Rattus norvegicus [3]) of the same compound?
The ED50 was 0.63 mg/kg.

And the Ki [4]?
Its Ki is 177 nM.

`COc1cc2c(cc1OC)C1=NO[C@@H](CN3CCN(Cc4ccc5ccccc5c4)CC3)[C@@H]1CO2` was tested. Which ED50 (Rattus norvegicus [7]) did it give?
Its ED50 is 0.08 mg/kg.

And the Ki [5]?
Its Ki is 3.1 nM.

And the Ki [1]?
The Ki was 1.7 nM.

What about the Ki [2] of the same compound?
Its Ki is > 1000 nM.

What about the Ki [6] of the same compound?
Its Ki is 1.7 nM.

And the Ki [4]?
The Ki was 33 nM.
